# Laboratory results as given in article PMC10998571 (Proceedings of the National Academy of Sciences of the …, 2024).
# No end group written: not given here.
# Assays:
# TNFR1 PLAD = test: PLAD FRET biosensor; format: cell-based; conditions: HEK293 cells, 24 h; FKC 50 µM, ZAF 100 µM or co-treatment; N = 4
# How it was run: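 PLAD FRET biosensor made by transient Lipofectamine 3000 transfection of HEK293 cells with donor-only or donor/acceptor FRET pair DNAs. Cells moved to 96-well plates at 15,000 cells/well and treated with PBS (negative control), test compound and/or zafirlukast for 24 h before fluorescence intensity readout.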
# TNFR1 [1] = target: T1, TNFR1 (Homo sapiens, UniProt P19438); conditions: 37 (ZAF); ref 55 (Pep4-19); cited from earlier work
# T1 sequence (P19438 30-242) 1: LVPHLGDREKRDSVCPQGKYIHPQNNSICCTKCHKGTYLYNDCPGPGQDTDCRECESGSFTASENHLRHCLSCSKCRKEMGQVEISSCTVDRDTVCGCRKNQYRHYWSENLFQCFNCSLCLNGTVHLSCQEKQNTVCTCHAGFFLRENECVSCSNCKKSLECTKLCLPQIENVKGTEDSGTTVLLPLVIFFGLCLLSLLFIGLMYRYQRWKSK
# T1 sequence (P19438 30-242) 2: T1 sequence (P19438 30-242) 1
# TNFR1 [2] = target: T1, TNFR1; test: TNFR1 FRET biosensor; format: cell-based
# How it was run: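 HEK293 cells transiently transfected (Lipofectamine 3000) with TNFR1ΔCD–GFP donor alone or with TNFR1ΔCD–RFP acceptor; donor-only served as the no-FRET control. Cells plated at 15,000 cells/well in 96-well plates and treated with PBS or test compound (5 to 50 µM) for 24 h. FRET read from fluorescence intensity; EC50 derived from the dose–response of FRET change.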
# HEK293 cells = test: MTT assay; format: cell-based, human; conditions: FKC 5-50 µM, 24 h, absorbance at 560 nm, N = 4
# [3] = test system: IL-1β induced NF-κB activation in HEK293 cells; test: IL-1β induced NF-κB activation; format: cell-based, human; conditions: IL-1β 50 ng/mL, 18 h, N = 4
# How it was run: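 HEK293 cells co-transfected with an NF-κB-response-element Firefly luciferase reporter (1 μg) and a Renilla reporter (0.1 μg) using Lipofectamine 3000. After 24 h, 15,000 cells/well were incubated with PBS or test compound (5 to 50 µM), with or without IL-1β, for 18 h at 37 °C. Dual-Glo Firefly, then Stop & Glo Renilla, 15 min RT each. Firefly normalised to Renilla and to ligand-treated cells.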
# [4] = i.p. injection, mice; rhodamine fluorescence of tissue sections
# IL-23 receptor = conditions: without affecting ligand binding; cited from earlier work
# NF-κB activation = conditions: cited from earlier work
# TNFR1/TNF = test: Co-IP of TNFR1 and TNF; format: binding; conditions: co-IP with His-tagged TNF beads, overnight 4 °C; FKC 50 µM or etanercept
# How it was run: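 Ni-NTA agarose beads loaded with His-tagged human TNF for 4 h at 4 °C and washed with PBS. […] Samples were analysed by Western blotting, with equal bead-bound TNF and input TNFR1 as pull-down controls.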
compound,measurement,setting,value
"COc1cc(C(=O)NS(=O)(=O)c2ccccc2C)ccc1Cc1cn(C)c2ccc(NC(=O)OC3CCCC3)cc12 [ZAF, zafirlukast]",FRET change of the PLAD biosensor,TNFR1 PLAD,reduced FRET in the PLAD biosensor
same,extent of inhibition of TNFR1 signaling,TNFR1 [1],only exhibited partial inhibition
FKCRRWQWRMKK-NH2 [FKC],EC50,TNFR1 [2],25 µM
same,toxicity in HEK293 cells,HEK293 cells,does not have any toxic effect in HEK293 cells
"IL-1β: cytokine that binds IL-1 receptor to stimulate NF-κB activation (MedChemExpress, Cat# HY-P7028)",NF-κB activation relative to basal level (IL-1β),[3],10 fold
Rho-FKCRRWQWRMKK-NH2 [rhodamine-conjugated FKC],"localization in liver, kidney, and lung",[4],localization of FKC in all tissues
TEEEQQLY [compound 2305],inhibition of IL-23 signaling,IL-23 receptor,noncompetitively inhibit IL-23 signaling
VQRWLIVWRIRK-NH2 [IDR],inhibition of NF-κB activation (earlier reports),NF-κB activation,inhibit NF-κB activation
etanercept,effect on receptor–ligand interaction,TNFR1/TNF,disrupting receptor–ligand interaction
